Results from ChEMBL document CHEMBL1154156, “Natural tanshinone-like heterocyclic-fused ortho-quinones from regioselective Diels-Alder reaction: synthesis and cytotoxicity evaluation” (Eur J Med Chem, 2009).

Experiments:
[1] = Cytotoxicity against human CNE2 cells after 48 hrs by MTT assay; format: functional, cell-based, CNE-2
In short: (§1)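 Human cells (GLC-82 lung adenocarcinoma; CNE2 nasopharyngeal carcinoma) were seeded at 1×10⁴ per well and incubated overnight. They were then exposed for 48 h to increasing compound concentrations (0–100). MTT (5 mg/mL stock) was added for 4 h at 37 °C, and unconverted MTT was removed before plate-reader absorbance. Runs were in quadruplicate, with viability as % of untreated control. IC50 is the concentration reducing mean viability to 50%.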

[2] = Cytotoxicity against human GLC82 cells after 48 hrs by MTT assay; format: functional, cell-based; in short: as §1
[3] = Homo sapiens, CNE-2, 48 h, read-out: IC50
[4] = Homo sapiens, GLC82, 48 h, read-out: IC50

Row | SMILES | IC50 [1, 3] [µM] | IC50 [2, 4] [µM] | IC50 ([1]; cne-2) | IC50 ([2]; glc82)
1 | CC(=O)Nc1c(C)cc(C)c2c1C(=O)C(=O)c1c(-c3ccc(Cl)cc3)coc1-2 | 9.2 | 6 | – | –
2 | CC(=O)Nc1c(C)cc(C)c2c1C(=O)C(=O)c1c(-c3ccc(Cl)cc3)csc1-2 | 6.8 | 7.5 | – | –
3 | Cc1cc(C)c2c(c1)C(=O)C(=O)c1c(-c3ccc(F)cc3)coc1-2 | – | – | ND(Insoluble) | ND(Insoluble)
4 | O=C1C(=O)c2c(-c3ccccc3)csc2-c2ccccc21 | – | 20.1 | – | –
5 | O=C1C(=O)c2c(-c3ccc(Cl)cc3)coc2-c2cccc(N3C(=O)CCC3=O)c21 | 2 | 1.6 | – | –
6 | CC(=O)Nc1c(C)cc(C)c2c1C(=O)C(=O)c1c(-c3ccccc3)csc1-2 | 4.1 | 5 | – | –
7 | Cc1cc(C)c2c(c1)C(=O)C(=O)c1cc(C)oc1-2 | – | – | ND(Insoluble) | ND(Insoluble)
8 | CC(=O)Nc1c(C)cc(C)c2c1C(=O)C(=O)c1c(-c3ccc(C)cc3)coc1-2 | 5.6 | 9.5 | – | –
9 | CC(=O)Nc1c(C)cc(C)c2c1C(=O)C(=O)c1c(-c3ccc(C)c(C)c3)coc1-2 | – | – | ND(Insoluble) | ND(Insoluble)
10 | CC(=O)Nc1c(C)cc(C)c2c1C(=O)C(=O)c1c(-c3ccccc3C)csc1-2 | 4.2 | – | – | –
11 | Cc1cc(C)c2c(c1)C(=O)C(=O)c1c(-c3ccccc3)coc1-2 | > 25 | > 25 | – | –
12 | CC(=O)Nc1c(C)cc(C)c2c1C(=O)C(=O)c1c(-c3ccc(F)cc3)coc1-2 | – | 8.9 | – | –
13 | CC(=O)Nc1c(C)cc(C)c2c1C(=O)C(=O)c1c(-c3ccc(F)cc3)csc1-2 | 4.6 | 3.9 | – | –
14 | CC(=O)Nc1c(C)cc(C)c2c1C(=O)C(=O)c1c(-c3ccccc3)coc1-2 | 4.8 | 7.2 | – | –
15 | Cc1cc(C)c2c(c1)C(=O)C(=O)c1c(-c3ccc(C)c(C)c3)coc1-2 | – | – | ND(Insoluble) | ND(Insoluble)
16 | Cc1ccc(-c2coc3c2C(=O)C(=O)c2cc(C)cc(C)c2-3)cc1 | 23.3 | 12 | – | –
17 | Cc1cc(C)c2c(c1)C(=O)C(=O)c1c(-c3ccc(Cl)cc3)coc1-2 | – | – | ND(Insoluble) | ND(Insoluble)
18 | CC[C@@]1(O)C(=O)OCc2c1cc1n(c2=O)Cc2cc3cc(O)ccc3nc2-1 [HYDROXYCAMPTOTHECIN] | 0.37 | 1.09 | – | –
